Key:
HUVEC = assay: Cytotoxicity against human HUVEC cells after 2 days by MTT assay; format: cell-based; settings: 48 h
How it was run: (§1)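 Cells grown in medium with 10% heat-inactivated FBS at 37 C under 5% CO2. Compounds dissolved in medium with 1% DMSO; controls received 1% DMSO. After 2 days, MTT (10 mg/mL) added for 4 h, formazan dissolved in DMSO and absorbance read at 570/630 nm. Survival taken relative to negative control; IC50 by Bliss method (n = 5), at least three independent experiments.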

HepG2 = assay: Cytotoxicity against human HepG2 cells after 2 days by MTT assay; format: functional, cell-based; settings: HepG2, 48 h; how it was run: as §1
[1] = Cytotoxicity against human SPCA2 cells after 2 days by MTT assay; format: functional, cell-based; settings: SPCA2, 48 h; how it was run: as §1
MGC-803 = assay: Cytotoxicity against human MGC803 cells after 2 days by MTT assay; format: functional, cell-based; settings: MGC-803, 48 h; how it was run: as §1
A549 = assay: Cytotoxicity against human A549 cells after 2 days by MTT assay; format: functional, cell-based; settings: A549, 48 h; how it was run: as §1
NCI-H460 = assay: Cytotoxicity against human NCI-H460 cells after 2 days by MTT assay; format: functional, cell-based; settings: NCI-H460, 48 h; how it was run: as §1
[2] = Cytotoxicity against human T24 cells after 2 days by MTT assay; format: functional, cell-based; settings: T-24, 48 h; how it was run: as §1
[3] = Cytotoxicity against human SKOV3 cells after 2 days by MTT assay; format: functional, cell-based; settings: SK-OV-3, 48 h; how it was run: as §1

Structure (SMILES) | IC50 (HUVEC) [µM] | IC50 (HepG2) [µM] | IC50 [1] [µM] | IC50 (MGC-803) [µM] | IC50 (A549) [µM] | IC50 (NCI-H460) [µM] | IC50 [2] [µM] | IC50 [3] [µM]
COC(=O)c1ccc2c(c1)/C(=N\O)C(c1c[nH]c3ccc(C(=O)OC)cc13)=N2 | > 100 | 15.3 | 14.9 | 22.4 | 20.5 | 14 | 11.5 | 15.6
Cc1ccc(CO/N=C2/C(c3c[nH]c4ccc(Br)cc34)=Nc3ccc(Br)cc32)cc1 | > 100 | 20.4 | 15.1 | 31.2 | 13.3 | 10.6 | 21.4 | 7.22
CC(=O)Nc1ccc2c(c1)/C(=N\O)C(c1c[nH]c3ccc(NC(C)=O)cc13)=N2 | > 100 | 28.2 | 27.8 | 17.9 | 21.9 | 30.2 | 16.8 | 21.2
O/N=C1/C(c2c[nH]c3cc(F)ccc23)=Nc2cc(F)ccc21 | > 100 | 13.8 | 10 | 22.1 | 21.3 | 22.2 | 11.7 | 16.4
O/N=C1/C(c2c[nH]c3ccc(Br)cc23)=Nc2ccc(Br)cc21 | > 100 | 14.3 | 11.6 | 13.2 | 16.2 | 18.9 | 12.5 | 19.2
Fc1ccc(CO/N=C2/C(c3c[nH]c4ccccc34)=Nc3ccccc32)cc1 | > 100 | 35.5 | 25.9 | 33 | 27 | 20.7 | 23.1 | 29
Cc1ccc(CO/N=C2/C(c3c[nH]c4ccc(F)cc34)=Nc3ccc(F)cc32)cc1 | > 100 | 19.6 | 11 | 20.8 | 13.6 | 12 | 20 | 11.3
FC(F)(F)c1ccc(CO/N=C2/C(c3c[nH]c4ccccc34)=Nc3ccccc32)cc1 | > 100 | 22.3 | 21.2 | 30.6 | 21.9 | 24.1 | 18.9 | 24.2
Clc1cccc(CO/N=C2/C(c3c[nH]c4ccc(Br)cc34)=Nc3ccc(Br)cc32)c1 | > 100 | 13.3 | 13.5 | 7.6 | 12.9 | 14.6 | 9.34 | 14.1
O/N=C1/C(c2c[nH]c3ccccc23)=Nc2ccccc21 | > 100 | 20.4 | 20.4 | 20.6 | 21.8 | 22.5 | 27.4 | 15.9
Cc1ccc2c(c1)/C(=N\O)C(c1c[nH]c3ccc(C)cc13)=N2 | > 100 | 10.7 | 19.6 | 9.47 | 11.2 | 18.3 | 8.78 | 11.1
O/N=C1/C(c2c[nH]c3ccc(F)cc23)=Nc2ccc(F)cc21 | > 100 | 9.31 | 13.7 | 12.3 | 11.9 | 12.8 | 10.1 | 9.89
Cc1cccc2c1N=C(c1c[nH]c3c(C)cccc13)/C2=N/O | > 100 | 15.6 | 24.3 | 16.9 | 17.5 | 31.4 | 23.5 | 48
Cc1cccc2c1N=C(c1c[nH]c3c(C)cccc13)/C2=N/OCc1cccc(F)c1 | > 100 | 34.1 | 20.4 | 31.9 | 23.3 | 16.8 | 21.2 | 17.3
N#Cc1ccc2c(c1)/C(=N\OCc1ccccc1)C(c1c[nH]c3ccc(C#N)cc13)=N2 | > 100 | 25.1 | 19.3 | 15.5 | 14.2 | 14.5 | 18.6 | 16.6
COC(=O)c1ccc2c(c1)N=C(c1c[nH]c3cc(C(=O)OC)ccc13)/C2=N/O | > 100 | 20.8 | 27.2 | 29.8 | 25.9 | 20.8 | 14.3 | 26.8
Fc1ccc(CO/N=C2/C(c3c[nH]c4ccccc34)=Nc3ccccc32)c(Cl)c1 | > 100 | 25.4 | 19.5 | 18.5 | 21.4 | 21.9 | 20 | 37.6
